Bioassay records deposited in PubChem by several laboratories.
Apaf1 inhib: inhibitors of human Apaf-1 apoptosome. AID 489030. reconstituted apoptosome caspase-3 activity, DEVD-Rh110 fluorescence. inhibition, % at 20 µM. hit rate 0.71% among 330,000; active = inhibition of at least 40% at 20 µM;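 also: plate controls were DMSO wells for no effect and DEVD-CHO caspase inhibitor wells for full effect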
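Material: reconstituted apoptosome with Apaf-1, cytochrome c, caspase-9, procaspase-3, dATP / Buffer or medium: pH 7.5 Hepes buffer with CHAPS, BSA, DTT / Also added: cytochrome c with DEVD-Rh110 / Schedule: compound with Apaf-1, dATP, procaspase-3 30 min, then 50 min reaction, room temperature / Technique: rhodamine 110 fluorescence at Ex 480/Em 540 nm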
ZTA DNA inh: ZTA (EBV) inhibition in EBNA-1 counter-screen; P03206; ZTA-DNA binding, fluorescence polarization; inhibition, % at 11 µM; hit rate 0.15% among 320,000; AID 2234; in the data active = inhibition above about 33%
Target sequence (P03206 whole entry, looked up): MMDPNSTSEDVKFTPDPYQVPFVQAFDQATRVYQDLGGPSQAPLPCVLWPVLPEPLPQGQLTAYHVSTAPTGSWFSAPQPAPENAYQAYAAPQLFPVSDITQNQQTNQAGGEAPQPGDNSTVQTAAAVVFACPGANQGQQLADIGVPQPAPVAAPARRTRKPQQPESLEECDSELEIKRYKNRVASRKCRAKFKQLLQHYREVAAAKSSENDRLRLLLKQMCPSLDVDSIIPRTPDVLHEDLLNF
UBC13 inh: human UBC13 polyubiquitination inhibition; P61088; UBC13 polyubiquitin chain formation, TR-FRET; inhibition, % at 20 µM; hit rate 0.47% among 330,000; AID 485273; in the data active = inhibition above about 45%, passing the limit was not always enough
Target sequence (P61088 whole entry, looked up): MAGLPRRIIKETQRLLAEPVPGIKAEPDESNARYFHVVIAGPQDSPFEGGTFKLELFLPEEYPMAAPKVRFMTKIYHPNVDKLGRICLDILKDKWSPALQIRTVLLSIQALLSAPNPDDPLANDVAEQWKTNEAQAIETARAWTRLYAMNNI
PREPL inh: human PREPL enzyme inhibition; Q4J6C6; recombinant PREPL, fluorescence polarization activity-based probe; inhibition, % at 5.96 µM; hit rate 0.68% among 320,000; AID 2751; in the data active = inhibition above about 43%;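 also: 0% = enzyme with DMSO and 100% = wells lacking enzyme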
EBNA-1 inh: blocks EBNA-1 binding to DNA | hit rate 0.34% among 300,000 | EBNA-1 DNA binding, fluorescence polarization | AID 1950 | inhibition, % at 14.8 µM; in the data active = inhibition above about 28%
Zta DNA confirm: confirmation of Epstein-Barr virus ZTA DNA binding inhibitors | shares compounds with ZTA DNA inh | hit rate 30% among 320 | AID 2361 | inhibition, % at 11.1 µM | Zta-ZRE DNA binding, fluorescence polarization;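 active = mean inhibition across triplicate runs above the hit threshold derived for the original primary screen, cut at about 33% in these data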;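 also: 0% = Zta with DMSO and 100% = wells lacking Zta protein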
EBNA1 counter: EBNA-1 DNA binding inhibition, counter-screen for ZTA; shares compounds with ZTA DNA inh; fluorescence polarization; inhibition, % at 14.8 µM; 320 tested, under 10 active; AID 2362
PREPL confirm: confirmation of human PREPL enzyme inhibitors | inhibition, % at 5.96 µM | recombinant PREPL, fluorescence polarization activity probe | shares compounds with PREPL inh | hit rate 67% among 2,000; in the data active = inhibition above about 43%;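 also: 0% = protein with DMSO and 100% = wells lacking protein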
Apaf-1 inh conf: Apaf-1 inhibition, single-dose confirmed; hit rate 25% among 1,800; reconstituted apoptosome, caspase-3 DEVD-Rh110 fluorescence; shares compounds with Apaf1 inhib; inhibition, % at 20 µM;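 active = mean inhibition of at least 40% at 20 µM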;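 also: plate controls were DMSO wells for no effect and DEVD-CHO caspase inhibitor control wells for full effect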
Rh110 interf inh: counter-screen for Apaf-1 inhibitors: fluorescence interference; activation (fluorescence interference), % at 20 µM; 1,800 tested, under 10 active; shares compounds with Apaf1 inhib; Rh110 fluorescence interference, quenched caspase reaction; AID 504615;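 active = signal rise of 40% or more at 20 µM, treated as a fluorescence artifact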
Apaf1 inh interf: shows fluorescence interference in the Apaf-1 inhibitor assay format; shares compounds with Apaf1 inhib; 460 tested, under 10 active; IC50, µM; fluorescence interference counterscreen, Apaf-1 assay format
Active calls of the source: *; x = not tested or not shown; + = active, no number. The list is not random: actives were taken first. Their share in the collection is about 1.7%. Unless noted, no rule for the calls is given here.

SMILES	Apaf1 inhib	ZTA DNA inh	UBC13 inh	PREPL inh	EBNA-1 inh	PREPL confirm	others
COc1ccc(-c2ccc(=O)n(Cc3ccc([N+](=O)[O-])cc3)n2)cc1	-2	4	-9	9	-8	x
Cc1nn(CCCC(=O)NCCc2ccccc2)c(C)c1[N+](=O)[O-]	-18	-8	-4	8	1	x
Cc1ccc(-n2nnnc2SC(C(=O)c2c[nH]c3ccccc23)c2ccccc2)cc1 (stereo not given)	10	15	1	-8	7	x
Cc1ccc(C(=O)NC(=S)Nc2ccc(N3CCN(C(=O)c4ccco4)CC3)cc2)cc1	11	-8	-6	48*	-8	37
COCCn1nnnc1C(c1cccs1)N1CCN(c2cc(C)ccc2C)CC1 (stereo not given)	20	0	-5	-7	-7	x
O=C(Nc1ccc(-c2csc(Nc3ccc(Cl)cc3)n2)cc1)c1ccccc1	-4	x	-12	11	x	x
O=C(O)c1cccc(-n2cccc2/C=C/[N+](=O)[O-])c1	-3	56*	-1	11	-4	x	Zta DNA confirm=16;EBNA1 counter=-8
Cc1ccccc1OCCn1cc(C(=S)N2CCCC2)c2ccccc21	23	1	10	42	3	x
CC(=O)c1sc(NC(=O)c2oc3ccc(F)cc3c2C)nc1C	-17	67*	-1	-4	x	x	Zta DNA confirm=47*;EBNA1 counter=8
Nc1c(C(=O)NCc2ccc(F)cc2)c2nc3ccccc3nc2n1CCCN1CCOCC1	59*	66*	19	61*	7	46*	Zta DNA confirm=11;EBNA1 counter=1;Apaf-1 inh conf=24;Rh110 interf inh=9
CCOC(=O)c1[nH]c2cc(OC)c(OC)cc2c1NC(=O)CN1CCN(c2ccc(OC)cc2)C(C)C1 (stereo not given)	12	6	4	85*	5	78*
Cc1[nH]n2c(=O)c3c(nc2c1-c1ccc(Cl)cc1)CCC3	6	3	-3	17	-10	x
COCCN1CCn2c(nc3cc(Nc4nnc(C)c5ccccc45)ccc32)C1	-1	-7	6	8	2	x
CCN1CCN(c2cc(N3CCN(C(=O)c4ccco4)CC3)c3c4c(onc24)-c2ccccc2C3=O)CC1	42*	12	-152	70*	5	68*	Apaf-1 inh conf=29;Rh110 interf inh=7
Cc1ccc(NC(=S)NC(=O)c2c(-c3ccccc3Cl)noc2C)cc1	20	-6	-2	5	3	x
Clc1ccc(OCCSc2ncccn2)c(Br)c1	3	106*	8	-3	9	x	Zta DNA confirm=8;EBNA1 counter=4
Cc1occc1C(=O)N1CCCC(N2CCN(c3cccc(Cl)c3)CC2)C1 (stereo not given)	9	4	-6	19	3	x
CCN(CCO)c1ccc(NC(=S)Nc2cccc(S(=O)(=O)N(C)C)c2)cc1	43*	41*	-6	10	23	x	Zta DNA confirm=9;EBNA1 counter=3;Apaf-1 inh conf=13;Rh110 interf inh=0
O=C(COc1coc(CN2CCc3ccccc3C2)cc1=O)N1CCOCC1	-5	8	4	2	13	x
N/C(=N\OC(=O)CCC1CCCCC1)c1cccnc1	12	0	-8	6	6	x
COc1ccc(/C=N/Nc2cc(C)nc3c(C)cccc23)cc1	35	-17	21	48*	2	47*
COc1ccc(S(=O)(=O)Nc2cccc(C)n2)c2ccccc12	-10	34*	4	18	6	x	Zta DNA confirm=6;EBNA1 counter=-4
Cn1nc(-c2ccccn2)nc2c(=O)n(C)c(=O)nc1-2	98*	73*	-64	59*	7	52*	Zta DNA confirm=69*;EBNA1 counter=-4;Apaf-1 inh conf=100*;Rh110 interf inh=-1;Apaf1 inh interf=>100
COC(=O)CCC(=O)OC1(C)C(=O)C2=CN(C3CC3)C(c3ccc(OC)cc3)=CC2=C(Br)C1=O (stereo not given)	61*	9	-58	75*	3	69*	Apaf-1 inh conf=56*;Rh110 interf inh=1;Apaf1 inh interf=>100
Cc1nn(-c2ccccc2)c(N2CCCC2)c1/C=N/NC(=S)Nc1ccc(F)cc1	13	-13	-17	13	0	x
SMILES	Apaf1 inhib	ZTA DNA inh	UBC13 inh	PREPL inh	EBNA-1 inh	PREPL confirm	others
Cc1ccc(S(=O)(=O)c2cc(OC(=O)c3ccco3)ccc2OC(=O)c2ccco2)cc1	9	10	-10	86*	9	77*
COc1cccc2c1C(=O)c1c(O)c3c(c(O)c1C2=O)C[C@@](O)(C(=O)CO)C[C@@H]3O[C@H]1C[C@H](N)[C@H](O)[C@H](C)O1	58*	78*	-268	24	25	x	Zta DNA confirm=98*;EBNA1 counter=-8;Apaf-1 inh conf=61*;Rh110 interf inh=0;Apaf1 inh interf=>100
O=C1C=C(N2CCOCC2)c2ccccc2C1=O	98*	54*	-195	16	-5	x	Zta DNA confirm=68*;EBNA1 counter=-11;Apaf-1 inh conf=100*;Rh110 interf inh=-3;Apaf1 inh interf=>100
Cc1ccc(C(=O)N/N=C/c2ccc(-c3cccc(Cl)c3)o2)cn1	19	-6	-11	6	-8	x
Oc1cc(Nc2ccccc2)cc2cccnc12	14	x	-19	31	x	x
O=C(Nc1ccc(-c2nc3ccc(NC(=O)c4cccs4)cc3[nH]2)cc1)c1cccs1	69*	55*	41	11	-12	x	Zta DNA confirm=43*;EBNA1 counter=4;Apaf-1 inh conf=90*;Rh110 interf inh=7;Apaf1 inh interf=>100
CCOc1ccc(NC(=S)NNC(=S)Nc2cccc(C(F)(F)F)c2)cc1	1	9	-29	19	9	x
Cc1c(C(=O)O)cccc1-c1ccc(/C=N/Nc2ccc(Br)cc2)o1	8	-1	-18	46*	-8	22
CC1CN(c2nc3c(c(=O)n(C)c(=O)n3C)n2Cc2c(Cl)cccc2Cl)CC(C)O1 (stereo not given)	3	3	-12	4	-1	x
Nc1cc2nsnc2cc1Br	98*	68*	-84	46*	0	32	Zta DNA confirm=28;EBNA1 counter=-3;Apaf-1 inh conf=99*;Rh110 interf inh=6;Apaf1 inh interf=>100
COc1ccc(NC(=O)c2c3c(nc4ccccc24)CCN(Cc2ccccc2)C3)c(OC)c1	7	-8	-17	8	-8	x
Cc1ccc(-c2cc(C(=O)NCCCN3CCOCC3)c3ccc(Cl)c(C)c3n2)cc1	55*	34*	28	-6	-6	x	Zta DNA confirm=1;EBNA1 counter=-4;Apaf-1 inh conf=24;Rh110 interf inh=11
O=C(OCC(=O)c1c[nH]c2ccccc12)C1=COCCO1	1	10	1	0	2	x
Cc1cccc2c1NC(C)CC2C (stereo not given)	7	97*	-4	21	21	x	Zta DNA confirm=12;EBNA1 counter=-7
CC(C)c1cc(=O)n2[nH]c(SCc3ccc(Cl)cc3)nc2n1	5	-15	0	15	3	x
Cc1ccc(S(=O)(=O)/N=C2\C=C(Nc3cccc(C(=O)O)c3)C(=O)c3ccccc32)cc1	94*	33*	-185	32	2	x	Zta DNA confirm=36*;EBNA1 counter=-14;Apaf-1 inh conf=98*;Rh110 interf inh=9;Apaf1 inh interf=>100
